Measurements as given in ChEMBL document CHEMBL1125911, “Synthesis and biological activity of new HMG-CoA reductase inhibitors. 3. Lactones of 6-phenoxy-3,5-dihydroxyhexanoic acids” (J Med Chem, 1991).
pIC50: −log10 of the molar value.

What was measured:
[1] = target: T1, 3-hydroxy-3-methylglutaryl-coenzyme A reductase (Rattus norvegicus, UniProt P51639); test: In vitro inhibition of HMG-CoA reductase in solubilized rat liver.
T1 sequence (P51639 whole entry): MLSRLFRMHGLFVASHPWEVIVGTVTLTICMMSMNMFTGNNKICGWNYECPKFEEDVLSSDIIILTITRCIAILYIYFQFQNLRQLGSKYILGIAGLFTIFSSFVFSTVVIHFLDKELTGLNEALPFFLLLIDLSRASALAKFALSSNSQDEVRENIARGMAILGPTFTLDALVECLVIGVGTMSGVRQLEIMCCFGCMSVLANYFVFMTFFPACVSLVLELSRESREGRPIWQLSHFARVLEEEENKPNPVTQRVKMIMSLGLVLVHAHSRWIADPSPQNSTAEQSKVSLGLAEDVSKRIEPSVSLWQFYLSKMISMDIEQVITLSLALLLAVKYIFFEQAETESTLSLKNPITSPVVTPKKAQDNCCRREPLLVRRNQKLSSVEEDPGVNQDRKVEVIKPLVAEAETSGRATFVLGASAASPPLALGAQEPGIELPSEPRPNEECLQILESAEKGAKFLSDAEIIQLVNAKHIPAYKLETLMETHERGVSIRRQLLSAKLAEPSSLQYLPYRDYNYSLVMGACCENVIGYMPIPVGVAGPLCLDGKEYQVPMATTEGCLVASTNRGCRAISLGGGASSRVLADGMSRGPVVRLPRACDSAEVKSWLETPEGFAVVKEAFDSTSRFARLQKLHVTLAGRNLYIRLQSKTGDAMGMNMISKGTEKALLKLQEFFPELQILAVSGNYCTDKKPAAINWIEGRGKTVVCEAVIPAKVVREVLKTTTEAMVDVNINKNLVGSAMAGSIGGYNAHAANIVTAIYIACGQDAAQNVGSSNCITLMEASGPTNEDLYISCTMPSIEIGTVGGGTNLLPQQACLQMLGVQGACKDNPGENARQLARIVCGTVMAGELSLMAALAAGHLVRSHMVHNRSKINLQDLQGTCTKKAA

[2] = target: T2, 3-hydroxy-3-methylglutaryl-coenzyme A reductase (Homo sapiens, UniProt P04035); test: Inhibition of the incorporation of sodium [14C]acetate into cholesterol in HEP G2 cells.; type: functional, cell-based, HepG2
T2 sequence (P04035 whole entry): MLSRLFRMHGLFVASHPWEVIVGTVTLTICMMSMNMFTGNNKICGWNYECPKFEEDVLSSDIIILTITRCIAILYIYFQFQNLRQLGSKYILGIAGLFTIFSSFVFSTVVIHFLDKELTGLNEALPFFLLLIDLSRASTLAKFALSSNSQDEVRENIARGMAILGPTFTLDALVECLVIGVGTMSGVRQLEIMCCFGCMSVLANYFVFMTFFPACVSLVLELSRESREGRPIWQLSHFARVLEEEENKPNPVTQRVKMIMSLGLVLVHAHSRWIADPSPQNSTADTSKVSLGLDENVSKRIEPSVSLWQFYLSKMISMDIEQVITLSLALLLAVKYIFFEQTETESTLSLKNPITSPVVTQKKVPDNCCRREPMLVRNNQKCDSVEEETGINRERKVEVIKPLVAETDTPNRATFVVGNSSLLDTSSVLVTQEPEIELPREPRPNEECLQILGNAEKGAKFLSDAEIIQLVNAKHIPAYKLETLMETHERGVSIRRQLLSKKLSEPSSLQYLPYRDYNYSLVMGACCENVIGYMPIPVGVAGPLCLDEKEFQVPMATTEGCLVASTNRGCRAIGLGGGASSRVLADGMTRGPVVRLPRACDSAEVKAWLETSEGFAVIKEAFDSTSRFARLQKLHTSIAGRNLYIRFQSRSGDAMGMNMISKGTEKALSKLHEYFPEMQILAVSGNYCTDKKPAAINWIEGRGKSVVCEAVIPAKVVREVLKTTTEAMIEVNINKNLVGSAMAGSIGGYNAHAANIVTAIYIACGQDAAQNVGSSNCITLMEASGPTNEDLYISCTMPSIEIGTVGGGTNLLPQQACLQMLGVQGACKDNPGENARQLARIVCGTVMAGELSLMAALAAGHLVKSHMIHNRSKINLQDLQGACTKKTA

[3] = target: T3, 3-hydroxy-3-methylglutaryl-coenzyme A reductase (Rattus norvegicus) (UniProt P51639); test: (§1) Inhibition of HMG-CoA reductase compared to mevinolin.
T3 sequence (whole entry): T1 sequence (P51639 whole entry)
In short: (§2)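 Solubilized, partially purified rat liver HMG-CoA reductase. IC50 from four or five inhibitor concentrations. Relative potency compared IC50 with mevinolin (set to 100), corrected for molecular weight.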

[4] = target: T4, 3-hydroxy-3-methylglutaryl-coenzyme A reductase (Homo sapiens) (UniProt P04035); test: as §1; type: functional; in short: as §2
T4 sequence (whole entry): T2 sequence (P04035 whole entry)

[5] = target: T1, 3-hydroxy-3-methylglutaryl-coenzyme A reductase; test: In vitro inhibition of solubilized HMG-CoA reductase in rat liver.
Sus scrofa = organism: Sus scrofa; test: In vitro inhibition of Cu2+ catalyzed LDL oxidation; type: functional
In short: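 Porcine plasma LDL isolated by sequential ultracentrifugation (density 1.019-1.063 g/mL), dialysed against PBS pH 7.4, then diluted to 0.1 mg/mL protein. Preincubated 1 h at 37 °C under N2 with compound in ethanol. Oxidised with 5 μM Cu2+ for 2 h at 37 °C in air. Fluorescence read at ex 365/em 430 nm.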

Rattus norvegicus = organism: Rattus norvegicus; test: Compound was tested for inhibition of microsomal lipid peroxidation and the potency relative to terbufucine was determined; type: functional
In short: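 Rat liver microsomes in 50 mM Tris-HCl pH 7.4 with 100 mM KCl and 6.0 mM MgCl2, final protein 0.4 mg/mL. Peroxidation was started with ADP (2 mM)/FeCl3 (10 μM) plus an NADPH-regenerating system. Incubation 30 min at 37 °C with shaking. Thiobarbituric acid reactive substances were read at 535 nm.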

Row | Structure (SMILES) | pIC50 [1] | Relative potency [3] | other results
1 | Cc1cc(C)c(OCC2C[C@@H](O)CC(=O)O2)c(C(Cl)C2CCCCC2)c1 (stereo partly specified) | < 6.00 | – | pIC50 [2]: 5.19; Relative potency [4]: < 1
2 | CCC(C)(C)OC(=O)C(c1cc(C)cc(C)c1OCC(O)C[C@@H](O)CC(=O)O)C1CCCCC1 (stereo in doubt; 11s) [listing 1 of 2 here] | 6.30 | – | pIC50 [2]: 5.77
3 | CCC(C)(C)C(=O)NC(c1cc(C)cc(C)c1OCC(O)C[C@@H](O)CC(=O)O)C1CCCCC1 (stereo in doubt; 11x) [listing 1 of 2 here] | – | – | Relative potency [4]: < 1
4 | O=C(O)C[C@H](O)C[C@H](O)/C=C/c1c(Cl)cc(Cl)cc1-c1ccc(F)cc1 | – | – | pIC50 [5]: 8.35
5 | CCC(C)(C)OC(=O)C(c1cc(C)cc(C)c1OCC(O)C[C@@H](O)CC(=O)O)C1CCCCC1 (stereo in doubt; 11r) [listing 2 of 2 here] | – | 12 | Relative potency [4]: < 1
6 | CC(C)(C)c1cc(C(C(=O)O)c2cc(C(C)(C)C)c(O)c(C(C)(C)C)c2)cc(C(C)(C)C)c1O [TERBUFICIN] | – | – | pIC50 (Sus scrofa): 6.96; Relative potency (Rattus norvegicus): 100
7 | Cc1c(OCC(O)C[C@@H](O)CC(=O)O)c(-c2ccc(F)cc2)nc2ccccc12 (stereo partly specified) | 6.00 | 1 | pIC50 [2]: < 5.30; Relative potency [4]: < 1
8 | Cc1c(CCC(O)C[C@@H](O)CC(=O)O)c(-c2ccc(F)cc2)cn1-c1ccccc1 (stereo partly specified) | – | – | pIC50 [5]: 7.46
9 | CC(C)c1cc(-c2ccccc2)cc(CC2CCCCC2)c1OCC(O)C[C@@H](O)CC(=O)O (stereo partly specified) | 6.40 | 2 | pIC50 [2]: 7.00; Relative potency [4]: 50
10 | O=C(O)C[C@H](O)CC(O)COc1c(CCCOc2ccc(F)cc2)cccc1C1CCCC1 (stereo partly specified) | < 6.00 | < 1 | –
11 | O=C(O)C[C@H](O)CC(O)COc1c(Cl)cc(Cl)cc1C(c1ccc(F)cc1)c1ccc(F)cc1 (stereo in doubt; 11pp) | 6.02 | – | –
12 | Cc1c(OCC(O)C[C@@H](O)CC(=O)O)c(C(c2ccc(F)cc2)c2ccc(F)cc2)cc2ccccc12 (stereo partly specified) | 6.05 | – | pIC50 [2]: 4.70; Relative potency [4]: < 1
13 | Cc1nc2ccccc2c(-c2ccccc2)c1OCC(O)C[C@@H](O)CC(=O)O (stereo partly specified) | < 6.00 | < 1 | pIC50 [2]: < 5.30; Relative potency [4]: < 1
14 | O=C(O)C[C@H](O)CC(O)COc1c(CCCOc2ccc(F)cc2)cc(Cl)cc1C1CCCC1 (stereo partly specified) | < 6.00 | < 1 | –
15 | CC(C)c1c(CCC(O)C[C@@H](O)CC(=O)O)c(-c2ccc(F)cc2)cn1-c1ccccc1 (stereo partly specified) | – | – | pIC50 [5]: 8.52
16 | Cc1cc(-c2ccccc2)nc(-c2ccc(F)cc2)c1/C=C/[C@@H](O)C[C@@H](O)CC(=O)O | – | – | pIC50 [5]: 7.42
17 | CCC(C)(C)C(=O)NC(c1cc(C)cc(C)c1OCC(O)C[C@@H](O)CC(=O)O)C1CCCCC1 (stereo in doubt; 11x) [listing 2 of 2 here] | 6.33 | – | pIC50 [2]: 5.00
18 | CC(C)c1c(OCC(O)C[C@@H](O)CC(=O)O)c(C(c2ccc(F)cc2)c2ccc(F)cc2)cc2ccccc12 (stereo partly specified) | 6.42 | 2 | pIC50 [2]: 5.46; Relative potency [4]: 2
19 | CCC(C)(C)OC(=O)C(c1cc(C)cc(C)c1OCC(O)C[C@@H](O)CC(=O)O)C1CCCCC1 (stereo in doubt; 11s) [listing 2 of 2 here] | – | – | Relative potency [4]: 3
20 | CCC(C)(C)C(=O)NC(c1cc(C)cc(C)c1OCC(O)C[C@@H](O)CC(=O)O)C1CCCCC1 (stereo in doubt; 11w) [listing 2 of 2 here] | – | 2 | Relative potency [4]: < 1
21 | Cc1cc(C(c2ccc(F)c(C)c2)c2cc(Cl)cc(Cl)c2OCC(O)C[C@@H](O)CC(=O)O)ccc1F (stereo partly specified) | 6.00 | – | –

More lines, main results first:

Row | pIC50 [1] | Relative potency [3] | Structure (SMILES) | other results
22 | 7.22 | – | CCC(C)(C)OC(=O)C(c1cc(C)cc(C)c1OCC(O)C[C@@H](O)CC(=O)O)C1CCCCC1 (stereo in doubt; 11r) [listing 1 of 2 here] | pIC50 [2]: 4.92
23 | 7.02 | 9 | O=C(O)C[C@H](O)CC(O)COc1c(Cl)cc(Cl)cc1C(F)=C1CCCCC1 (stereo partly specified) | –
24 | 7.05 | – | Cc1cc(C)c(OCC(O)C[C@@H](O)CC(=O)O)c(C(c2ccc(F)cc2)c2cccc(C(F)(F)F)c2)c1 (stereo partly specified) | –
25 | 7.12 | 12 | Cc1cc(Cl)cc(CC2CCCCC2)c1OCC(O)C[C@@H](O)CC(=O)O (stereo partly specified) | –
26 | 6.72 | 4 | O=C(O)C[C@H](O)CC(O)COc1c(Cl)cc(Cl)cc1C(=O)C1CCCCC1 (stereo partly specified) | –
27 | 7.00 | 9 | Cc1cc(C)c(OCC(O)C[C@@H](O)CC(=O)O)c(CC2CCCCC2)c1 (stereo partly specified) | –
28 | 6.82 | 4 | O=C(O)C[C@H](O)CC(O)COc1c(Cl)cc(Cl)cc1C(CCOc1ccc(F)cc1)c1ccc(F)cc1 (stereo partly specified) | –
29 | 6.72 | 5 | O=C(O)C[C@H](O)CC(O)COc1c(Cl)cc(Cl)cc1-c1ccccc1 (stereo partly specified) | –
30 | 7.57 | 31 | O=C(O)C[C@H](O)CC(O)COc1c(Cl)cc(Cl)cc1CC1CCCCC1 (stereo partly specified) | –
31 | 6.59 | 3 | O=C(O)C[C@H](O)CC(O)COc1cc(OCc2ccc(F)cc2)c(Cl)cc1Cl (stereo partly specified) | –
32 | 6.49 | – | CCC(C)(C)C(=O)NC(c1cc(C)cc(C)c1OCC(O)C[C@@H](O)CC(=O)O)C1CCCCC1 (stereo in doubt; 11w) [listing 1 of 2 here] | pIC50 [2]: 4.82
33 | 7.07 | – | O=C(O)C[C@H](O)CC(O)COc1c(Cl)cc(Cl)cc1C(F)(F)C1CCCCC1 (stereo partly specified) | pIC50 [2]: 5.60; Relative potency [4]: 2
34 | 7.30 | 16 | CC(C)c1c(OCC(O)C[C@@H](O)CC(=O)O)c(-c2ccc(F)cc2)nc2ccccc12 (stereo partly specified) | pIC50 [2]: 6.60; Relative potency [4]: 20
35 | 7.10 | 10 | Cc1cc(Cl)cc(CCCOc2ccc(F)cc2)c1OCC(O)C[C@@H](O)CC(=O)O (stereo partly specified) | –
36 | 7.15 | – | Cc1cc(C)c(OCC(O)C[C@@H](O)CC(=O)O)c(C(c2ccc(F)cc2)c2ccc(F)cc2)c1 (stereo partly specified) | –
37 | 7.30 | 15 | Cc1cc(Cl)cc(CCCOc2ccc(Cl)cc2)c1OCC(O)C[C@@H](O)CC(=O)O (stereo partly specified) | –
38 | 6.80 | – | Cc1cc(C)c(OCC(O)C[C@@H](O)CC(=O)O)c(C(C)c2ccc(F)cc2)c1 (stereo partly specified) | –
39 | 6.60 | 3 | Cc1cccc(CCCOc2ccc(F)cc2)c1OCC(O)C[C@@H](O)CC(=O)O (stereo partly specified) | –
40 | 7.15 | – | Cc1cc(Cl)cc(C(c2ccc(F)cc2)c2ccc(F)cc2)c1OCC(O)C[C@@H](O)CC(=O)O (stereo partly specified) | –
41 | 6.57 | – | Cc1cc(Cl)c(OCC(O)C[C@@H](O)CC(=O)O)c(C(c2ccc(F)c(C)c2)c2ccc(F)c(C)c2)c1 (stereo partly specified) | –
42 | 7.02 | 8 | Cc1cc(C)c(OCC(O)C[C@@H](O)CC(=O)O)c(C(c2ccc(F)cc2)C2CCCCC2)c1 (stereo partly specified) | –
43 | 6.85 | – | Cc1cc(C)c(OCC(O)C[C@@H](O)CC(=O)O)c(C(CC(C)C)c2ccc(F)cc2)c1 (stereo partly specified) | –
44 | 7.00 | – | COc1ccc(C(c2ccc(F)cc2)c2cc(C)cc(C)c2OCC(O)C[C@@H](O)CC(=O)O)cc1 (stereo partly specified) | –
